Experimental data taken from ChEMBL document CHEMBL1764997, “(Z)-3-butylidenephthalide from Ligusticum porteri , an α-glucosidase inhibitor” (J Nat Prod, 2011).
The source made the active and inactive calls. No cut-off for these calls is given here.

Columns and labels:
[1] = target: Alpha-glucosidase MAL62 (Saccharomyces cerevisiae) (UniProt P07265); assay: (§1) Inhibition of yeast alpha-glucosidase assessed as inhibition of p-nitrophenyl-alpha-D-glucopyranoside substrate hydrolysis after 35 mins by spectroscopy
Alpha-glucosidase MAL62 (Saccharomyces cerevisiae), sequence (P07265 whole entry): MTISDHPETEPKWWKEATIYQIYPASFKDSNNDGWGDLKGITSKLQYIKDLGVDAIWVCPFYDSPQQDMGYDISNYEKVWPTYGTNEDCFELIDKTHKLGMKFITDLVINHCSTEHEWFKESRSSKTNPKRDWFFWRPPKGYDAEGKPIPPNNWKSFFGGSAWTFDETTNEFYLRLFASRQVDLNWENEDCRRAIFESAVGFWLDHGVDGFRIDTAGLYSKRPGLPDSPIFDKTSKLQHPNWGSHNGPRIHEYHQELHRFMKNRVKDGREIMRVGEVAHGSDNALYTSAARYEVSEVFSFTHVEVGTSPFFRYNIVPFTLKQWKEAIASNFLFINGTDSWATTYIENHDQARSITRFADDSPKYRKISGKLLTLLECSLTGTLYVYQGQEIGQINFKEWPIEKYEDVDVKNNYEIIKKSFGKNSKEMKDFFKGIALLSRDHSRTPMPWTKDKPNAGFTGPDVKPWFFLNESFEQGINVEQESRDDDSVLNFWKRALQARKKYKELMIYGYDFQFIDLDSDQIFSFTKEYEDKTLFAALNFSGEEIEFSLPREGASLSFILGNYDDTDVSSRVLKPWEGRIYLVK

Mus musculus [2] = assay: Antihyperglycemic activity in ICR mouse assessed as change in blood glucose level at 31.2 mg/kg at 1 hr by oral glucose tolerance test (RVb= 1.5 %); format: functional
Mus musculus [3] = assay: Antihyperglycemic activity in ICR mouse assessed as change in blood glucose level at 31.2 mg/kg at 1.5 hrs by oral glucose tolerance test (RVb= 2.5 %); format: functional
Mus musculus [4] = assay: Antihyperglycemic activity in ICR mouse assessed as change in blood glucose level at 31.2 mg/kg at 2 hrs by oral glucose tolerance test (RVb= -12 %); format: functional
Mus musculus [5] = assay: Antihyperglycemic activity in ICR mouse assessed as change in blood glucose level at 56.2 mg/kg at 0.5 hr by oral glucose tolerance test (RVb= 59 %); format: functional
Mus musculus [6] = assay: Antihyperglycemic activity in ICR mouse assessed as change in blood glucose level at 56.2 mg/kg at 1 hr by oral glucose tolerance test (RVb= 1.5 %); format: functional
Mus musculus [7] = assay: Antihyperglycemic activity in ICR mouse assessed as change in blood glucose level at 56.2 mg/kg at 1.5 hrs by oral glucose tolerance test (RVb= 2.5 %); format: functional
Mus musculus [8] = assay: Antihyperglycemic activity in ICR mouse assessed as change in blood glucose level at 56.2 mg/kg at 2 hrs by oral glucose tolerance test (RVb= -12 %); format: functional
Mus musculus [9] = assay: Antidiabetic activity in streptozotocin-induced diabetic ICR mouse assessed as change in blood glucose level at 10 mg/kg after 0.5 hr by oral glucose tolerance test (RVb= 51.9 %); format: functional
Mus musculus [10] = assay: Antidiabetic activity in streptozotocin-induced diabetic ICR mouse assessed as change in blood glucose level at 31.2 mg/kg after 0.5 hr by oral glucose tolerance test (RVb= 51.9 %); format: functional
Mus musculus [11] = assay: Antidiabetic activity in streptozotocin-induced diabetic ICR mouse assessed as change in blood glucose level at 56.2 mg/kg after 0.5 hr by oral glucose tolerance test (RVb= 51.9 %); format: functional
Mus musculus [12] = assay: Antidiabetic activity in streptozotocin-induced diabetic ICR mouse assessed as change in blood glucose level at 10 mg/kg after 1 hr by oral glucose tolerance test (RVb= 10.3 %); format: functional
Mus musculus [13] = assay: Antidiabetic activity in streptozotocin-induced diabetic ICR mouse assessed as change in blood glucose level at 31.2 mg/kg after 1 hr by oral glucose tolerance test (RVb= 10.3 %); format: functional
Mus musculus [14] = assay: Antidiabetic activity in streptozotocin-induced diabetic ICR mouse assessed as change in blood glucose level at 56.2 mg/kg after 1 hr by oral glucose tolerance test (RVb= 10.3 %); format: functional
Mus musculus [15] = assay: Antidiabetic activity in streptozotocin-induced diabetic ICR mouse assessed as change in blood glucose level at 10 mg/kg after 1.5 hrs by oral glucose tolerance test (RVb= 0.005 %); format: functional
Mus musculus [16] = assay: Antidiabetic activity in streptozotocin-induced diabetic ICR mouse assessed as change in blood glucose level at 31.2 mg/kg after 1.5 hrs by oral glucose tolerance test (RVb= 0.005 %); format: functional
Mus musculus [17] = assay: Antidiabetic activity in streptozotocin-induced diabetic ICR mouse assessed as change in blood glucose level at 56.2 mg/kg after 1.5 hrs by oral glucose tolerance test (RVb= 0.005 %); format: functional
Mus musculus [18] = assay: Antidiabetic activity in streptozotocin-induced diabetic ICR mouse assessed as change in blood glucose level at 10 mg/kg after 2 hrs by oral glucose tolerance test (RVb= -12.9 %); format: functional
Mus musculus [19] = assay: Antidiabetic activity in streptozotocin-induced diabetic ICR mouse assessed as change in blood glucose level at 31.2 mg/kg after 2 hrs by oral glucose tolerance test (RVb= -12.9 %); format: functional
Mus musculus [20] = assay: Antidiabetic activity in streptozotocin-induced diabetic ICR mouse assessed as change in blood glucose level at 56.2 mg/kg after 2 hrs by oral glucose tolerance test (RVb= -12.9 %); format: functional
Mus musculus [21] = assay: Antihyperglycemic activity in ICR mouse assessed as change in blood glucose level at 31.2 mg/kg after 0.5 hr by oral glucose tolerance test (RVb= 59 %); format: functional
Mus musculus [22] = organism: Mus musculus; assay: Inhibition of alpha-glucosidase in streptozotocin-induced diabetic ICR mouse intestine assessed as lowering of blood glucose levels; format: functional, organism-based
Summary of the method: (§2)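 NAD (40 mg/kg ip) then STZ (100 mg/kg ip, 15 min later) diabetic male ICR mice, glucose >140 mg/dL after 7 days. Animals fasted 12 h, dosed orally in 0.05% Tween 80/saline, and given oral sucrose 2 g/kg 30 min later.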

Alpha-glucosidase MAL62 = Alpha-glucosidase MAL62 (Saccharomyces cerevisiae, UniProt P07265); assay: as §1
Alpha-glucosidase MAL62, sequence (P07265 whole entry): as above

Mus musculus [23] = assay: Antihyperglycemic activity in ICR mouse assessed as change in blood glucose level at 10 mg/kg after 0.5 hr by oral glucose tolerance test (RVb= 59 %); format: functional
Mus musculus [24] = assay: Antihyperglycemic activity in ICR mouse assessed as change in blood glucose level at 10 mg/kg after 1 hr by oral glucose tolerance test (RVb= 1.5 %); format: functional
Mus musculus [25] = assay: Antihyperglycemic activity in ICR mouse assessed as change in blood glucose level at 10 mg/kg after 1.5 hrs by oral glucose tolerance test (RVb= 2.5 %); format: functional
Mus musculus [26] = assay: Antihyperglycemic activity in ICR mouse assessed as change in blood glucose level at 10 mg/kg after 2 hrs by oral glucose tolerance test (RVb= -12 %); format: functional
Mus musculus [27] = assay: Antihyperglycemic activity in ICR mouse assessed as change in blood glucose level at 20 mg/kg after 0.5 hr by oral glucose tolerance test (RVb= 59 %); format: functional
Mus musculus [28] = assay: Antihyperglycemic activity in ICR mouse assessed as change in blood glucose level at 20 mg/kg after 1 hr by oral glucose tolerance test (RVb= 1.5 %); format: functional
Mus musculus [29] = assay: Antihyperglycemic activity in ICR mouse assessed as change in blood glucose level at 20 mg/kg after 1.5 hrs by oral glucose tolerance test (RVb= 2.5 %); format: functional
Mus musculus [30] = assay: Antihyperglycemic activity in ICR mouse assessed as change in blood glucose level at 20 mg/kg after 2 hrs by oral glucose tolerance test (RVb= -12 %); format: functional
Mus musculus [31] = assay: Antidiabetic activity in streptozotocin-induced diabetic ICR mouse assessed as change in blood glucose level at 10 mg/kg after 0.5 hr by oral sucrose tolerance test (RVb= 56 %); format: functional; summary of the method: as §2
Mus musculus [32] = assay: Antidiabetic activity in streptozotocin-induced diabetic ICR mouse assessed as change in blood glucose level at 56.2 mg/kg after 0.5 hr by oral sucrose tolerance test (RVb= 56 %); format: functional; summary of the method: as §2
Mus musculus [33] = assay: Antidiabetic activity in streptozotocin-induced diabetic ICR mouse assessed as change in blood glucose level at 10 mg/kg after 1 hr by oral sucrose tolerance test (RVb= 11.4 %); format: functional; summary of the method: as §2
Mus musculus [34] = assay: Antidiabetic activity in streptozotocin-induced diabetic ICR mouse assessed as change in blood glucose level at 56.2 mg/kg after 1 hr by oral sucrose tolerance test (RVb= 11.4 %); format: functional; summary of the method: as §2
Mus musculus [35] = assay: Antidiabetic activity in streptozotocin-induced diabetic ICR mouse assessed as change in blood glucose level at 10 mg/kg after 1.5 hrs by oral sucrose tolerance test (RVb= 6.1 %); format: functional; summary of the method: as §2
Mus musculus [36] = assay: Antidiabetic activity in streptozotocin-induced diabetic ICR mouse assessed as change in blood glucose level at 56.2 mg/kg after 1.5 hrs by oral sucrose tolerance test (RVb= 6.1 %); format: functional; summary of the method: as §2
Mus musculus [37] = assay: Antidiabetic activity in streptozotocin-induced diabetic ICR mouse assessed as change in blood glucose level at 10 mg/kg after 2 hrs by oral sucrose tolerance test (RVb= -4.3 %); format: functional; summary of the method: as §2
Mus musculus [38] = assay: Antidiabetic activity in streptozotocin-induced diabetic ICR mouse assessed as change in blood glucose level at 56.2 mg/kg after 2 hrs by oral sucrose tolerance test (RVb= -4.3 %); format: functional; summary of the method: as §2
Mus musculus [39] = organism: Mus musculus; assay: Antidiabetic activity in streptozotocin-induced diabetic ICR mouse assessed as lowering of blood glucose level by oral sucrose tolerance test; format: functional, organism-based; summary of the method: as §2
Mus musculus [40] = assay: Antidiabetic activity in streptozotocin-induced diabetic ICR mouse assessed as change in blood glucose level at 5 mg/kg after 0.5 hr by oral sucrose tolerance test (RVb= 56 %); format: functional; summary of the method: as §2
Mus musculus [41] = assay: Antidiabetic activity in streptozotocin-induced diabetic ICR mouse assessed as change in blood glucose level at 5 mg/kg after 1 hr by oral sucrose tolerance test (RVb= 11.4 %); format: functional; summary of the method: as §2
Mus musculus [42] = assay: Antidiabetic activity in streptozotocin-induced diabetic ICR mouse assessed as change in blood glucose level at 5 mg/kg after 1.5 hrs by oral sucrose tolerance test (RVb= 6.1 %); format: functional; summary of the method: as §2
Mus musculus [43] = assay: Antidiabetic activity in streptozotocin-induced diabetic ICR mouse assessed as change in blood glucose level at 5 mg/kg after 2 hrs by oral sucrose tolerance test (RVb= -4.3 %); format: functional; summary of the method: as §2
Mus musculus [44] = assay: Antihyperglycemic activity in po dosed diabetic KK-Ay mouse model; format: functional, organism-based
Rattus norvegicus [45] = assay: Hypoglycemic activity in rat assessed as decrease in plasma glucose at 5 mg/kg, iv; format: functional, organism-based; design: dose 5 mg/kg
Rattus norvegicus [46] = assay: Hypoglycemic activity in rat assessed as increase in insulin concentration at 5 mg/kg, iv; format: functional, organism-based; design: dose 5 mg/kg
L6 = assay: Hypoglycemic activity in rat L6 myotubes assessed as increase in 2-deoxyglucose transport at 25 uM relative to control; format: functional
Mus musculus [47] = organism: Mus musculus; assay: Antidiabetic activity in streptozotocin-induced diabetic ICR mouse assessed as decrease in blood glucose levels by oral glucose tolerance test

SMILES	Activity [1]	Activity (Mus musculus [9]) [%]	Activity (Mus musculus [10]) [%]	Activity (Mus musculus [11]) [%]	Activity (Mus musculus [12]) [%]	Activity (Mus musculus [13]) [%]	Activity (Mus musculus [14]) [%]	Activity (Mus musculus [15]) [%]	Activity (Mus musculus [16]) [%]	Activity (Mus musculus [17]) [%]	Activity (Mus musculus [18]) [%]	Activity (Mus musculus [19]) [%]	Activity (Mus musculus [20]) [%]	Activity (Mus musculus [23]) [%]	Activity (Mus musculus [24]) [%]	Activity (Mus musculus [25]) [%]	Activity (Mus musculus [26]) [%]	also measured
CCC/C=C1\OC(=O)C2=C[C@H]3CC[C@]21C1C2=C(CC[C@H]13)/C(=C\CCC)OC2=O (stereo not given in full)	inactive	32	44	57	5.7	32	52	5.7	23	25	-5.5	8.8	8.9					Activity (Mus musculus [2]): -28%; Activity (Mus musculus [3]): -35%; Activity (Mus musculus [4]): -50%; Activity (Mus musculus [5]): 41%; Activity (Mus musculus [6]): -3.8%; Activity (Mus musculus [7]): -13%; Activity (Mus musculus [8]): -27%; Activity (Mus musculus [21]): 3.8%
C=CCc1cc(OC)c2c(c1)OCO2	inactive																	
CCCC=C1OC(=O)c2ccccc21 [(E)-BUTYLIDENEPHTHALIDE]	Dose-dependent effect	35	27	12	3.5	3.3	-5.2	1.5	-0.3	-12	-7.4	-9.1	-21.7	-9	-24	-41	-42	inhibition (Mus musculus [22]): Active; IC50 (Alpha-glucosidase MAL62): 2.35 mM; Ki (Alpha-glucosidase MAL62): 4.86 mM; Activity (Mus musculus [27]): 20%; Activity (Mus musculus [28]): -6.9%; Activity (Mus musculus [29]): -18%; Activity (Mus musculus [30]): -23%; Activity (Mus musculus [31]): 41%; Activity (Mus musculus [32]): 23%; Activity (Mus musculus [33]): 19%; Activity (Mus musculus [34]): 7.6%; Activity (Mus musculus [35]): 16%; Activity (Mus musculus [36]): 2.5%; Activity (Mus musculus [37]): 6.7%; Activity (Mus musculus [38]): 6.4%
C[C@H]1O[C@H](O[C@H]2[C@H](O)[C@@H](O)[C@@H](O[C@H]3[C@H](O)[C@@H](O)C(O)O[C@@H]3CO)O[C@@H]2CO)[C@H](O)[C@@H](O)[C@@H]1N[C@H]1C=C(CO)[C@@H](O)[C@H](O)[C@H]1O (stereo not given in full) [ACARBOSE]	Dose-dependent effect																	Activity (Mus musculus [39]): Active; Activity (Mus musculus [40]): -0.4%; Activity (Mus musculus [41]): 0.5%; Activity (Mus musculus [42]): 6.2%; Activity (Mus musculus [43]): 6.8%
COc1cc(/C=C/C(=O)O)ccc1O [FERULATE]	inactive																	Activity (Mus musculus [44]): Active; Activity (Rattus norvegicus [45]): Active; Activity (Rattus norvegicus [46]): Active; fold change (FC) (L6): 2.98
COc1ccc(Cl)cc1C(=O)NCCc1ccc(S(=O)(=O)NC(=O)NC2CCCCC2)cc1 [GLYBURIDE]		42			3.8			-10			-21.5			-42	-65	-69	-68	
CCC/C=C1\OC(=O)C2=C1CCC=C2 [LIGUSTILIDE]	inactive	13	17	25	-14	-6.3	17.1	-19	-12	2.1	-15.6	-10	6.5	42	25	7	-8	Activity (Mus musculus [27]): 40%; Activity (Mus musculus [28]): 14%; Activity (Mus musculus [29]): -3.5%; Activity (Mus musculus [30]): -16%; Activity (Mus musculus [47]): Dose-dependent effect
